Tests used:
[1] = Study 1: safety and tolerability; assay type: in vivo, human; conditions: Study 1, 6 mg/kg
How it was run: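 Healthy adult volunteers in a randomized, open-label, single-dose, two-period crossover. Each received test compound 6 mg/kg as a 30 min iv infusion and as a 2 min peripheral iv injection by syringe driver, in random order, with a 5-day washout. The investigator graded AEs for relatedness (not, unlikely, possibly, probably related) and severity (mild/moderate/severe). Tabulated AEs were possibly or probably related. Follow-up was 1–11 days post-dose.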

[2] = Study 2: safety and tolerability; assay type: in vivo, human
How it was run: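 Healthy adults (24 enrolled) were randomized 3:2:1 in a single-blind, placebo-controlled, parallel-group design. Groups received test compound 6 mg/kg, 4 mg/kg or placebo as a 2 min peripheral iv injection by syringe driver, once daily for 7 days. All subjects entered the safety analysis. The investigator graded AEs for relatedness (not, unlikely, possibly, probably) and severity. Tabulated AEs were possibly or probably related. Follow-up was 9–11 days after last dose.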

[3] = cited from earlier work
[4] = independent of the daptomycin concentration; cited from earlier work
[5] = Study 2, 4 mg/kg 2 min iv injection once daily for 7 days, n = 8
[6] = Study 2, 6 mg/kg 2 min iv injection once daily for 7 days, n = 12

CCCCCCCCCC(=O)N[C@@H](Cc1c[nH]c2ccccc12)C(=O)N[C@H](CC(N)=O)C(=O)N[C@@H](CC(=O)O)C(=O)N[C@@H]1C(=O)NCC(=O)N[C@@H](CCCN)C(=O)N[C@@H](CC(=O)O)C(=O)N[C@H](C)C(=O)N[C@@H](CC(=O)O)C(=O)NCC(=O)N[C@H](CO)C(=O)N[C@@H]([C@H](C)CC(=O)O)C(=O)N[C@@H](CC(=O)c2ccccc2N)C(=O)O[C@@H]1C [daptomycin]
Subjects with related adverse event: fatigue ([1]; 2 min iv injection, n = 16): 1 (6) n (%) | Subjects with related adverse event: headache ([1]; 2 min iv injection, n = 16): 1 (6) n (%) | Subjects with related adverse event: nausea ([1]; 2 min iv injection, n = 16): 1 (6) n (%) | Subjects with related adverse event: urinary tract infection ([1]; 2 min iv injection, n = 16): 1 (6) n (%) | local tolerability reaction: mild tenderness ([1]; 30 min iv infusion group): two subjects | local tolerability reaction: pain ([1]; 30 min iv infusion group): one subject | Subjects with at least one adverse event possibly or probably related to study drug: Any adverse event ([1]; 30 min iv infusion, n = 15): 2 (13) n (%) | Subjects with related adverse event: Gastrointestinal disorders ([1]; 30 min iv infusion, n = 15): 0 n (%) | Subjects with related adverse event: Infections and infestations ([1]; 30 min iv infusion, n = 15): 2 (13) n (%) | Subjects with related adverse event: Nervous system disorders ([1]; 30 min iv infusion, n = 15): 0 n (%) | Subjects with related adverse event: fatigue ([1]; 30 min iv infusion, n = 15): 0 n (%) | Subjects with related adverse event: headache ([1]; 30 min iv infusion, n = 15): 0 n (%) | Subjects with related adverse event: nausea ([1]; 30 min iv infusion, n = 15): 0 n (%) | Subjects with related adverse event: urinary tract infection ([1]; 30 min iv infusion, n = 15): 2 (13) n (%) | serious or severe AEs or deaths ([1]; both regimens): no serious or severe AEs or deaths were reported | tolerability ([1]; both regimens): well tolerated | total AEs reported ([1]; both regimens, 16 subjects): 21 | AEs of mild severity ([1]; both regimens, of 21 AEs): Nineteen | Subjects with at least one adverse event possibly or probably related to study drug: Any adverse event [2, 5]: 2 (25) n (%) | Subjects with related adverse event: Gastrointestinal disorders [2, 5]: 1 (13) n (%) | Subjects with related adverse event: Infections and infestations [2, 5]: 0 n (%) | Subjects with related adverse event: Nervous system disorders [2, 5]: 1 (13) n (%) | Subjects with related adverse event: dizziness [2, 5]: 0 n (%) | Subjects with related adverse event: dizziness postural [2, 5]: 0 n (%) | Subjects with related adverse event: flatulence [2, 5]: 1 (13) n (%) | Subjects with related adverse event: headache [2, 5]: 0 n (%) | Subjects with related adverse event: lethargy [2, 5]: 1 (13) n (%) | Subjects with related adverse event: nausea [2, 5]: 0 n (%) | Subjects with related adverse event: pain in extremity [2, 5]: 1 (13) n (%) | Subjects with related adverse event: paraesthesia [2, 5]: 0 n (%) | Subjects with related adverse event: upper respiratory tract infection [2, 5]: 0 n (%) | subjects with erythema (local injection-site reaction) [2, 5]: five subjects | Subjects with at least one adverse event possibly or probably related to study drug: Any adverse event [2, 6]: 3 (25) n (%) | Subjects with related adverse event: Gastrointestinal disorders [2, 6]: 0 n (%) | Subjects with related adverse event: Infections and infestations [2, 6]: 0 n (%) | Subjects with related adverse event: Nervous system disorders [2, 6]: 3 (25) n (%) | Subjects with related adverse event: dizziness [2, 6]: 1 (8) n (%) | Subjects with related adverse event: dizziness postural [2, 6]: 1 (8) n (%) | Subjects with related adverse event: flatulence [2, 6]: 0 n (%) | Subjects with related adverse event: headache [2, 6]: 1 (8) n (%) | Subjects with related adverse event: lethargy [2, 6]: 0 n (%) | Subjects with related adverse event: nausea [2, 6]: 0 n (%) | Subjects with related adverse event: pain in extremity [2, 6]: 0 n (%) | Subjects with related adverse event: paraesthesia [2, 6]: 0 n (%) | Subjects with related adverse event: upper respiratory tract infection [2, 6]: 0 n (%) | subjects with erythema (local injection-site reaction) [2, 6]: two subjects | time to resolution of local injection-site reactions ([2]; Study 2, 2 min iv injection, reactions generally mild and transient): ≤ 1 h | serious or other significant AEs ([2]; Study 2, multiple-dose, 24 subjects enrolled (placebo included)): no serious or other significant AEs | steady state reached by ([3]; 30 min iv infusion, independent of dose): ≤ 3 days | volume of distribution (V) ([3]; average): ~0.1 L/kg | protein bound [4]: 90–93%
